A3G deaminase: blocks human APOBEC3G single-stranded DNA deamination; Q9HC16; recombinant A3G, ssDNA deamination FAM/TAMRA fluorescence; inhibition, % at 20 µM; 330,000 tested, 0.28% active; AID 493012;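 active = inhibition of at least 40% at 20 µM, with no more than 30% in the related APOBEC3A deaminase screen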;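 note: plate controls were DMSO wells with A3G for no effect and wells lacking A3G enzyme for full effect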
APOBEC3A inh: blocks human APOBEC3A ssDNA deamination; P31941; recombinant A3A, FAM/TAMRA ssDNA deamination fluorescence; inhibition, % at 20 µM; 330,000 tested, 0.41% active;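 active = at least 40% inhibition at 20 µM here, with at most 30% in a related deaminase screen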;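 note: plate controls were A3A with DMSO for no effect and wells lacking A3A enzyme for full effect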
Target sequence (P31941 whole entry, looked up): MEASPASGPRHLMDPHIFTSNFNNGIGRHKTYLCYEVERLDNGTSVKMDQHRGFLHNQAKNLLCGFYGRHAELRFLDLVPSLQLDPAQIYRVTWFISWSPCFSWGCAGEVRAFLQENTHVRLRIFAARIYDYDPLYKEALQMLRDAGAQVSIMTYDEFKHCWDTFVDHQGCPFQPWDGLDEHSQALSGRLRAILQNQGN
GASC-1 inh: human JMJD2C demethylase inhibition. Q9H3R0. GST-JMJD2C(1-420) H3K9me3 demethylation, DELFIA europium. inhibition, % at 2.35 µM. 330,000 tested, 0.069% active;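 active = more than half of a compound's replicate wells show inhibition beyond 50%, single wells judged on their own value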;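 note: signal counts dimethyl H3K9 product captured on neutravidin plate; 0% = median of DMSO wells and 100% = 0.3 times that DMSO median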
Target sequence (Q9H3R0 1-420 limits assumed): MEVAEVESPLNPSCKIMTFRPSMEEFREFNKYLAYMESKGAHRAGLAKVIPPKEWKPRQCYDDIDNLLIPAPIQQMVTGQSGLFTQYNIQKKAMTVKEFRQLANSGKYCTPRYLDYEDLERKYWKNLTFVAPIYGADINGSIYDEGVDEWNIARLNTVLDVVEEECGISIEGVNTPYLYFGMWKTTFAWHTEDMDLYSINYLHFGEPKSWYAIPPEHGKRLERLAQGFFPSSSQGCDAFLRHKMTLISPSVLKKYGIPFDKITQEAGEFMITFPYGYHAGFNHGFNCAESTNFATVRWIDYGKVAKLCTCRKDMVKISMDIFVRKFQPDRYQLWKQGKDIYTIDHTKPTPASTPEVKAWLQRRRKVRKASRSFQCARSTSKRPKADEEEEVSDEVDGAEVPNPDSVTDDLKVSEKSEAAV
UCH37 inh: human UCH37 deubiquitinating enzyme inhibition; 330,000 tested, 0.33% active; Q9Y5K5; purified proteasome/UCH37, Ub-AMC cleavage fluorescence; inhibition, % (concentration not given with the values);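 active = mean inhibition over replicate wells above about 20%, limit read from the data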;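 note: 0% = compound-free wells with enzyme and 100% = wells lacking proteasome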
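Material: Human UCH37 enzyme supplied as purified proteasome complex | Schedule: 30 min compound-proteasome preincubation then 25 min substrate reaction, room temperature | Detection: AMC fluorescence from Ub-AMC cleavage, excitation 355 nm, emission 460 nm | Benchmarks: Wells without proteasome as full block, compound-free enzyme plus substrate as uninhibited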
UCH37 confirm: confirmation of human UCH37 deubiquitinating enzyme inhibitors | inhibition, % at 20 µM | 480 tested, 27% active | shares compounds with UCH37 inh | Proteasome-bound UCH37, Ub-AMC cleavage fluorescence;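 active = average inhibition over replicates above about 50%, so the earlier screening hit is confirmed, limit read from the data; inactive = the rest, counted as false positives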;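 note: based on cleavage rate fitted by regression over a 30 min kinetic read; 0% = proteasome plus Ub-AMC and 100% = Ub-AMC without proteasome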
An asterisk follows results filed as active. Shown are actives, neighbours in structure and some others; about 0.97% of the full set was active somewhere.

Results for Cc1ccc(NC(=O)CN2C(=O)S/C(=C/c3ccc(O)c([N+](=O)[O-])c3)C2=O)cc1C ?
A3G deaminase: -7; APOBEC3A inh: -1; UCH37 inh: 28*; UCH37 confirm: 48

What do the screens show for `CC(=O)N(N=C1Sc2ccccc2C1=O)c1ccccc1C`?
UCH37 inh: 83*; UCH37 confirm: 62*

How did Cc1[nH][nH]c(=O)c1C(c1c(C)[nH][nH]c1=O)c1cn(Cc2ccc(Cl)c(Cl)c2)c2ccccc12 do in these assays?
GASC-1 inh: 12; UCH37 inh: 47*; UCH37 confirm: 24

What do the screens show for `CCOC(=O)/C(=C/C=C1\Sc2ccccc2N1CC)C(C)=O`?
A3G deaminase: -22; APOBEC3A inh: -12; GASC-1 inh: -7; UCH37 inh: 30*; UCH37 confirm: 32

What do the screens show for `Cc1cc(C)cc(-n2c(C)cc(C=NNC(=O)COc3cccc4cccnc34)c2C)c1`?
UCH37 inh: 3

What do the screens show for `COc1cc(C(=O)N2CCN(S(=O)(=O)c3ccc(Cl)cc3)CC2)ccc1OCC(=O)N1CCOCC1`?
UCH37 inh: 6

How did COc1ccc(NC(=O)/C=C/c2c(Cl)nc3ccccn23)cc1 do in these assays?
A3G deaminase: -5; APOBEC3A inh: -1; GASC-1 inh: -9; UCH37 inh: 37*; UCH37 confirm: 9

What do the screens show for `Cc1cccc(C)c1NC(=O)COC(=O)c1ccc([N+](=O)[O-])o1`?
A3G deaminase: -5; APOBEC3A inh: 0; GASC-1 inh: -1; UCH37 inh: 29*; UCH37 confirm: 11

What do the screens show for `O=C(NN=C/C(Br)=C\c1ccccc1)c1cccs1`?
UCH37 inh: 2

What do the screens show for `C[C@H]1COC2=C1C(=O)C(=O)c1c2ccc2c1CCCC2(C)C`?
GASC-1 inh: inconclusive; UCH37 inh: 41*; UCH37 confirm: 75*

How did O=C(CNc1cccc2ccccc12)NN=Cc1ccc([N+](=O)[O-])o1 do in these assays?
UCH37 inh: 9

What do the screens show for `O=C(/C=C/c1ccccc1)N/C(=C/c1ccccc1)C(=O)N1CCOCC1`?
A3G deaminase: 3; APOBEC3A inh: 2; GASC-1 inh: 45; UCH37 inh: 45*; UCH37 confirm: 4

Results for Cc1ccc(C(=O)ON=C(N)c2ccc(C(F)(F)F)cn2)cc1 ?
UCH37 inh: 2

How did CC(=NN1CCN(Cc2ccc(C)cc2)CC1)c1ccco1 do in these assays?
UCH37 inh: 0

Results for Cc1cc(C)nc(N=C(N)N2CCCCC2)n1 ?
UCH37 inh: 6

What do the screens show for `CC(=O)N(N=C1Sc2ccccc2C1=O)c1ccccc1`?
UCH37 inh: 31*; UCH37 confirm: 19

How did CC[C@]1(c2cccc(C)c2)C(=O)N(C(=O)OC)N1C(=O)OC do in these assays?
A3G deaminase: 4; APOBEC3A inh: 1; GASC-1 inh: 0; UCH37 inh: 35*; UCH37 confirm: -6

What do the screens show for `Nc1ccc(C(=O)NN=Cc2ccc(OC(=O)c3ccccc3Cl)cc2)cc1`?
UCH37 inh: 3

Results for Cc1cc(O)c(C=NNc2ccccc2)c(=O)o1 ?
UCH37 inh: 6

What do the screens show for `CCCSc1nn2c(=O)c3ccccc3nc2s1`?
A3G deaminase: -4; APOBEC3A inh: -2; GASC-1 inh: 11; UCH37 inh: 0

Results for ON=C1CCCC/C1=C\c1ccccc1 ?
UCH37 inh: 6

Results for CCC(=NNC(=O)CCC(=O)Nc1ccccc1OC)c1ccccc1 ?
UCH37 inh: 1

Results for CC(C)c1ccc(OCC(=O)NN2C(=O)c3ccccc3C2=O)c(Br)c1 ?
A3G deaminase: -12; APOBEC3A inh: -2; GASC-1 inh: 6; UCH37 inh: 4

What do the screens show for `CCN1/C(=C/C=C/C=C/C=C/c2sc3ccccc3[n+]2CC)Sc2ccccc21`?
A3G deaminase: 14; APOBEC3A inh: 15; GASC-1 inh: 4; UCH37 inh: 54*; UCH37 confirm: 69*

What do the screens show for `C=C(C)C(=O)N1CC2(CC(c3cccc(NC(=O)/C=C\C=C/C)c3)=NO2)C[C@H]1C(N)=O` (stereo not given in full)?
A3G deaminase: 21; APOBEC3A inh: 3; GASC-1 inh: -14; UCH37 inh: 3

Results for O=C1NC(=S)S/C1=C\C=C\c1ccc([N+](=O)[O-])o1 ?
UCH37 inh: 28*; UCH37 confirm: 32

How did O=C(NC(=S)Nc1ccc(Oc2ccc(Cl)cc2)cc1)c1ccccc1 do in these assays?
A3G deaminase: -1; APOBEC3A inh: -4; GASC-1 inh: 2; UCH37 inh: 47*; UCH37 confirm: 6

Results for Nc1nnc(CC(=O)NN=Cc2ccc(-c3ccc(Cl)cc3Cl)o2)s1 ?
UCH37 inh: -8

What do the screens show for `CC(C)c1ccc(S(=O)(=O)N=C2C=C(Sc3ncn[nH]3)C(=O)c3ccccc32)cc1`?
UCH37 inh: 67*; UCH37 confirm: 62*

How did CC(=NNc1ccc(Cl)c(C(=O)O)c1)c1cc2ccccc2o1 do in these assays?
UCH37 inh: 18

Results for CNC1=C(N(C(C)=O)c2ccc(Br)cc2)C(=O)c2ccccc2C1=O ?
GASC-1 inh: -26; UCH37 inh: 51*; UCH37 confirm: 74*

What do the screens show for `Oc1ccc(C=NNC(=S)NCC2CCCO2)cc1` (stereo not given)?
UCH37 inh: 8

What do the screens show for `CN(C)C(=NS(=O)(=O)c1ccccc1)c1ccc([N+](=O)[O-])cc1`?
UCH37 inh: 1

Results for COC(=O)/C(N=Nc1cccc(C(F)(F)F)c1)=C(\C)O ?
A3G deaminase: 13; APOBEC3A inh: 1; GASC-1 inh: 8; UCH37 inh: 43*; UCH37 confirm: 16

Results for Cn1cc(/C=C/c2cc[n+](C)cc2)c2cc(Cl)ccc21 ?
GASC-1 inh: -35; UCH37 inh: 15

How did Cc1cccc(N2CC(C(=O)Nc3nnc(SCC(=O)Nc4nccs4)s3)CC2=O)c1 (stereo not given) do in these assays?
A3G deaminase: -3; APOBEC3A inh: 2; GASC-1 inh: 33; UCH37 inh: -1

Results for CCC(=O)N(C1=C(NC)C(=O)c2ccccc2C1=O)C(C)C ?
A3G deaminase: 8; APOBEC3A inh: 2; GASC-1 inh: 0; UCH37 inh: 33*; UCH37 confirm: 42

What do the screens show for `Cc1cc2ccccc2c(=O)n1CC(=O)NCCC1=CCCCC1`?
A3G deaminase: 1; APOBEC3A inh: 9; GASC-1 inh: 16; UCH37 inh: 55*; UCH37 confirm: 67*

How did O=c1c2c(-c3ccccc3)csc2ncn1N=Cc1c2ccccc2cc2ccccc12 do in these assays?
UCH37 inh: 4

High-throughput results from PubChem.
